Compound activity: PubChem BioAssay, several laboratories
CRFBP-R2 agonist – agonists of human CRF-binding protein/CRF-R2 receptor complex. HEK293 CRF-R2/CRF-BP, calcium dye fluorescence (FLIPR); percent of saturating CRF peptide response. activation, % at 13.2 µM. 0.46% of 350,000 active. AID 588473;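 active means activation of at least 50%, plus an integration ratio under a set limit after plate pattern correction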;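 further: plate controls were neutral control wells without compound for no effect and CRF at EC100 for full effect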
zfTRPN1 agonist – activates the zebrafish TRPN1 channel. HEK293 zebrafish TRPN1-YFP, Fluo-8 calcium fluorescence; 100% = response to 87 µM carbachol. activation, % at 3 µM. 0.18% of 220,000 active. AID 1424;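 active means activation above its plate's cutoff, the mean activation of test wells on that plate plus 3 SD, cut at about 19% in these data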;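 further: 0% = DMSO alone and 100% = 87 µM carbachol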
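Material: zebrafish TRPN1-YFP in HEK293 cells. Doses: one dose of 3 µM, 0.3% DMSO. Incubation: dye 1 h 37 °C plus 30 min RT. Measured by: intracellular calcium fluorescence with Fluo-8.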
TRPML3 agonist – agonists of human TRPML3 channel; Q8TDD5; HEK293 TRPML3-YFP, Fluo-8 calcium fluorescence; 100% = the carbachol control signal; activation, % at 3 µM; 0.29% of 220,000 active; AID 1448;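 active means activation above its plate's cutoff, the mean activation of the plate's test wells plus 3 SD, cut at about 12% in these data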;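 further: 0% = DMSO only wells and 100% = carbachol wells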
Target sequence (Q8TDD5 whole entry, looked up): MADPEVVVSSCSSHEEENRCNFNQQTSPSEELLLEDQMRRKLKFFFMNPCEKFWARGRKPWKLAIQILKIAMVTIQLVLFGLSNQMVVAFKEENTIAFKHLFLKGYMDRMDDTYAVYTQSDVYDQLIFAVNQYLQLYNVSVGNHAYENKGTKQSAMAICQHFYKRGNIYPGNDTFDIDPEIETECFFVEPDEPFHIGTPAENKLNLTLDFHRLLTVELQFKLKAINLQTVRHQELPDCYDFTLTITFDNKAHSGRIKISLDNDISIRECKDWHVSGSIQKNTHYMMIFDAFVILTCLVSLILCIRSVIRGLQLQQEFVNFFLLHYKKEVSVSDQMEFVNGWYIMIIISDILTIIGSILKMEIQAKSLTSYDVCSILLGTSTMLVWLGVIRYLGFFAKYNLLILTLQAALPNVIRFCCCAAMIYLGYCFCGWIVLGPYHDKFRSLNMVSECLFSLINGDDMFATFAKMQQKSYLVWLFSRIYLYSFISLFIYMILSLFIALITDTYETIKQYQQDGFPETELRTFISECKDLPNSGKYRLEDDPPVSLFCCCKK
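system = HEK293 cells stably carrying human TRPML3-YFP | doses = one concentration, 3 µM nominal, 0.3% DMSO | timing = dye loading 1 h 37 °C then 30 min ambient, 125 s read | detection = Fluo-8 calcium dye fluorescence, ex 470-495, em 515-575 nm | benchmarks = high control carbachol 87 µM, low control DMSO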
CRFR2-BP antag – antagonists of CRF-binding protein/CRF-R2 receptor complex; HEK293 CRF-R2/CRF-BP, CRF-induced calcium fluorescence; inhibition, % at 11.8 µM; 0.59% of 350,000 active; AID 588475;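 active means inhibition of the ligand-induced calcium signal above about 50% at the single tested concentration, limit read from the data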
An asterisk follows results filed as active; / = not tested or not shown. Compounds with a hit are over-represented: about 1.2% of the library has one in this group of screens.

SMILES	CRFBP-R2 agonist	zfTRPN1 agonist	TRPML3 agonist	CRFR2-BP antag
O=C(Nc1ccc(-c2cn3ccccc3n2)cc1)c1ccco1	-1	-1	0	19
CN(C(=O)c1cccc(NC(=O)Cc2ccc(NC(=O)C3CCCN(C(=O)C4CCCC4)C3)cc2)c1)C1CCCC1 (stereo not given)	-2	/	/	3
CCc1ccc(S(=O)(=O)/N=C2\C=C(Nc3cccc(C(=O)O)c3)C(=O)c3ccccc32)cc1	-4	/	/	33
CC(C)Cc1ccc(C(C)C(=O)Nc2cccnc2)cc1 (stereo not given)	62*	/	/	-25
Cc1ccc(S(=O)(=O)NC(Cc2ccccc2)C(=O)O)cc1 (stereo not given)	-2	0	1	3
CCOC(=O)c1cc([N+](=O)[O-])c([N+](=O)[O-])cc1NC(C)=O	-3	-1	0	51*
CNc1nc(C)nc(-n2nc(C)cc2C)n1	-1	4	0	-12
CN(C)NC(=S)Nc1ccc2nc(-c3ccccn3)c(-c3ccccn3)nc2c1	59*	1	1	-17
CCN(CC)c1ccc(NC2=C(Cl)C(=O)c3ccccc3C2=O)cc1	-1	-1	0	59*
COc1ccc(NC(=O)NC(C)c2ccc3c(c2)OCO3)c(OC)c1 (stereo not given)	-4	/	/	63*
CCn1c(=NC(=O)CCS(=O)(=O)c2ccccc2)sc2cccc(OC)c21	1	/	/	-4
C=CCOc1ccc(/C=C2\SC(=S)N(C(C(=O)O)c3ccccc3)C2=O)cc1 (stereo not given)	-3	2	1	55*
Cc1ccccc1NS(=O)(=O)c1ccc(C)c(C(=O)N2CCOCC2)c1	1	/	/	54*
COc1cc2ccccc2cc1C(=O)N/N=C/c1ccc2c(c1)OCO2	-1	/	/	53*
O=C1c2cccc3c(N4CCCCC4)ccc(c23)C(=O)N1c1ccc(O)cc1	224*	20*	12*	-277
COc1cc(O)c(CC=C(C)C)c(O)c1C(=O)CCc1ccc(O)cc1	0	/	/	-30
O=C(N/N=C/c1ccc([N+](=O)[O-])cc1)c1cc2ccccc2o1	1	1	1	-15
CCN(CC)c1ccc2cc(C(N)=O)c(=O)oc2c1	41	1	0	-46
CCN(CC)C(=O)[C@H]1C[C@H](CC(=O)NC/C=C(\C)CCC=C(C)C)C(=O)N2CCc3c([nH]c4ccc(Cl)cc34)[C@]12C	2	/	/	75*
COCCN(C(=O)CSc1nnc(-c2cccc(Cl)c2)n1N)c1c(N)n(CC(C)C)c(=O)[nH]c1=O	2	/	/	-8
CC(=O)c1c(O)cc(C)n(-c2ccc(F)cc2)c1=O	0	1	1	-6
COc1ccc(S(=O)(=O)N2CC3C4C=CC(C4)C3C2)cc1 (stereo not given)	-1	1	56*	16
O=C(c1ccco1)N1CCN=C1SCc1c(F)cccc1Cl	0	-1	0	10
Cc1cc(S(=O)(=O)N2CCN(c3ccccc3C)CC2)ccc1F	2	-1	2	-2
CC(=O)Nc1sc(/C(C#N)=C\c2cccc(Cl)c2)nc1-c1ccc(C)cc1	319*	2	3	-405
SMILES	CRFBP-R2 agonist	zfTRPN1 agonist	TRPML3 agonist	CRFR2-BP antag
CCc1ccc(-c2cc(C)no2)cc1S(=O)(=O)Nc1ccc(Cl)cn1	1	/	/	57*
COc1cc(/C=C2/S/C(=N/S(=O)(=O)c3ccccc3)NC2=O)c([N+](=O)[O-])cc1OC	2	-1	0	29
CCCCOc1ccc(C(=O)OCC(=O)Nc2cc(C)on2)cc1	7	94*	88*	-11
CC1(c2ccccc2)CC(C)(C)N2C(=O)/C(=C3\SC(=S)NC3=O)c3cccc1c32 (stereo not given)	1	1	0	54*
CCOC(=O)C(=O)NNc1ccc(Cl)cc1	1	0	1	10
O=C(NCCc1ccccc1)c1c[nH]c2ccccc2c1=O	73*	/	/	17
COc1ccccc1C(=O)CC(=O)C(=O)Nc1cccc([N+](=O)[O-])c1C	3	/	/	-29
COC(=O)C1=C(C(=O)c2ccccc2)C(c2ccc(O)c(OC)c2)n2nnnc2N1 (stereo not given)	5	1	1	98*
Cc1ccc2nsnc2c1NC(=S)NC(=O)c1ccco1	0	-3	0	26
